From ChEMBL document CHEMBL4138066, “Synthesis and evaluation of small molecules bearing a benzyloxy substituent as novel and potent monoamine oxidase inhibitors” (Medchemcomm, 2017)

Experiments:
[1] = biological target: T1, MAO-A (amine oxidase [flavin-containing] A) (Homo sapiens, UniProt P21397); assay: Inhibition of human MAOA at 100 uM incubated for 15 mins using p-tyramine substrate by Amplex red reagent based fluorescence assay; details: human MAOA enzyme, probe p-tyramine
T1 sequence (P21397 whole entry): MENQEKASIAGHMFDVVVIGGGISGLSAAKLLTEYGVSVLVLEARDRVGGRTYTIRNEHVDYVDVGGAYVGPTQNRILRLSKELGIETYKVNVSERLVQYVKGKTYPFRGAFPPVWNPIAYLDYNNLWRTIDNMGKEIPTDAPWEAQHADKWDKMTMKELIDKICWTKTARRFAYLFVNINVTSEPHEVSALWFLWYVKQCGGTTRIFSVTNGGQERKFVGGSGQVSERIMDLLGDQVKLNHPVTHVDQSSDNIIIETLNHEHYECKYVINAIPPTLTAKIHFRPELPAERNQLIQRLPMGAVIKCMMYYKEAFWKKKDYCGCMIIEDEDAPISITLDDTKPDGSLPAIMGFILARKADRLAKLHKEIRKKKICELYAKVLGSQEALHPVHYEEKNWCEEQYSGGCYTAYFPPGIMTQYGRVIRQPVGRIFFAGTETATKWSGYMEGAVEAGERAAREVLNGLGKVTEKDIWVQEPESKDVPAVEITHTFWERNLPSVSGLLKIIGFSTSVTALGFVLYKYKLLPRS
Summary of the method: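 hMAO-A was tested at a single concentration of 100 μM, with iproniazid as reference inhibitor.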

[2] = biological target: T2, Amine oxidase [flavin-containing] B (Homo sapiens, UniProt P27338); assay: Inhibition of human MAOB incubated for 15 mins using p-tyramine substrate by Amplex red reagent based fluorescence assay
T2 sequence (P27338 whole entry): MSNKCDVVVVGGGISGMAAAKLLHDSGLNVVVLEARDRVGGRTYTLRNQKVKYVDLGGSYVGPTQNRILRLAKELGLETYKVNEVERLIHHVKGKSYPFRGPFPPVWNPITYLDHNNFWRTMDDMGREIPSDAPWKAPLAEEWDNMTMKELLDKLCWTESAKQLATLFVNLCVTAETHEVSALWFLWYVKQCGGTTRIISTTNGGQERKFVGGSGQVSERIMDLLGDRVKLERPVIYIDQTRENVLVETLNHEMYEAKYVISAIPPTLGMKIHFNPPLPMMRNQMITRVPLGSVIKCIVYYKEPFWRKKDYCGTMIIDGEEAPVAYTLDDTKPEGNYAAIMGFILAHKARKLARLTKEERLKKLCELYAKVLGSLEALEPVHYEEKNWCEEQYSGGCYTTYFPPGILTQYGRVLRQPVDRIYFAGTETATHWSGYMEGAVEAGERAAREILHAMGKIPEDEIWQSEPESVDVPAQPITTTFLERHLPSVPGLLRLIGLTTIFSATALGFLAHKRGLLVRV

Homo sapiens = species: Homo sapiens; assay: Selectivity index, ratio of IC50 for human MAOA to IC50 for human MAOB
Summary of the method: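 Selectivity index was computed as IC50 (MAO-A)/IC50 (MAO-B), each IC50 being the mean of three experiments.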

[3] = biological target: T3, Amine oxidase [flavin-containing] A (Homo sapiens, UniProt P21397); assay: Inhibition of human MAOA incubated for 15 mins using p-tyramine substrate by Amplex red reagent based fluorescence assay
T3 sequence (P21397 whole entry): T1 sequence (P21397 whole entry)
Summary of the method: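 IC50 against hMAO-A is reported as mean ± SEM of three experiments, with iproniazid as reference.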

[4] = biological target: T2, Amine oxidase [flavin-containing] B; assay: Reversible inhibition of human MAOB at 2 fold enzymatic IC50 level pre-incubated for 0 to 60 mins using p-tyramine substrate and measured after 15 mins by Amplex red reagent based fluorescence assay; details: 0.25 h
[5] = biological target: T2, Amine oxidase [flavin-containing] B; assay: Reversible inhibition of human MAOB at 2 fold enzymatic IC50 level pre-incubated for 0 mins using p-tyramine substrate and measured after 15 mins by Amplex red reagent based fluorescence assay; details: 0.25 h
[6] = biological target: T2, Amine oxidase [flavin-containing] B; assay: Reversible inhibition of human MAOB at 2 fold enzymatic IC50 level pre-incubated for 15 mins using p-tyramine substrate and measured after 15 mins by Amplex red reagent based fluorescence assay; details: 0.25 h
[7] = biological target: T2, Amine oxidase [flavin-containing] B; assay: Reversible inhibition of human MAOB at 2 fold enzymatic IC50 level pre-incubated for 30 mins using p-tyramine substrate and measured after 15 mins by Amplex red reagent based fluorescence assay; details: 0.25 h
[8] = biological target: T2, Amine oxidase [flavin-containing] B; assay: Reversible inhibition of human MAOB at 2 fold enzymatic IC50 level pre-incubated for 60 mins using p-tyramine substrate and measured after 15 mins by Amplex red reagent based fluorescence assay; details: 0.25 h
[9] = biological target: T2, Amine oxidase [flavin-containing] B; assay: Competitive inhibition of human MAOB at 0.095 to 0.38 uM using 50 to 500 uM p-tyramine substrate by Amplex red reagent dependent fluorescence assay based Lineweaver-Burk plot analysis
Summary of the method: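 Kinetics were run as Michaelis-Menten experiments. Rates were measured at five p-tyramine concentrations (50-500 μM), with four inhibitor concentrations (0, 0.095, 0.19 and 0.38 μM). Inhibition type was assigned from overlaid double-reciprocal Lineweaver-Burk plots.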

SH-SY5Y = assay: Cytotoxicity in human SH-SY5Y cells assessed as reduction in cell viability at 3 to 50 uM incubated for 48 hrs by MTT assay; type: cell-based
Summary of the method: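 SH-SY5Y cells were exposed to various concentrations of test compound for 48 h, then viability was read by MTT assay. Results are expressed as percentage of control cells, mean ± SD of three independent experiments.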

Compound	inhibition at 0.25 h, 100 µM [1]	IC50 [2]	Ratio IC50 (Homo sapiens)	IC50 [3]	also measured
Cc1cccc(COc2cccc(Br)c2)c1	43%	1.98 µM	> 50.5		
Fc1cccc(COc2cccc(Br)c2)c1	37%	1.06 µM	> 94.3		
Brc1cccc(OCc2ccccc2)c1	23%	2.73 µM	> 36.6		
COc1cccc(OCc2ccc(Br)cc2)c1	25%	8.63 µM	> 11.6		
COc1cccc(OCc2cccc(Br)c2)c1	22%	19.3 µM	> 5.2		
O=Cc1cccc(OCc2ccccc2)c1		1.96 µM	23.3	45.6 µM	
COc1cccc(OCc2ccccc2)c1	25%	15.8 µM	> 6.3		
O=Cc1cccc(OCc2cccc(F)c2)c1		1.21 µM	53.1	64.2 µM	
COc1cccc(OCc2ccc(C)cc2)c1	26%	14.6 µM	> 6.8		
Brc1ccc(COc2cccc(Br)c2)cc1	30%	0.35 µM			inhibition (INH) [4]: Active; inhibition (INH) [5]: 44.8%; inhibition (INH) [6]: 44.9%; inhibition (INH) [7]: 48.6%; inhibition (INH) [8]: 49.2%; inhibition (INH) [9]: Active; Activity (SH-SY5Y): Non-Toxic
COc1cccc(OCc2cccc(C)c2)c1	23%	10.9 µM	> 9.2		
O=Cc1cccc(OCc2ccc(Br)cc2)c1		0.19 µM		27.9 µM	inhibition (INH) [4]: Active; inhibition (INH) [5]: 46.4%; inhibition (INH) [6]: 45.8%; inhibition (INH) [7]: 49.9%; inhibition (INH) [8]: 49.5%; Activity (SH-SY5Y): Non-Toxic
COc1cccc(OCc2cccc(F)c2)c1	19%	12.3 µM	> 8.1		
O=Cc1cccc(OCc2ccc(F)cc2)c1		0.93 µM	45.7	42.5 µM	
O=Cc1cccc(OCc2cccc(Br)c2)c1		0.53 µM	53.2	28.2 µM	
Fc1ccc(COc2cccc(Br)c2)cc1	31%	0.58 µM	> 172		
Brc1cccc(COc2cccc(Br)c2)c1	27%	0.76 µM	> 132		
Cc1ccc(COc2cccc(Br)c2)cc1	24%	1.53 µM	> 65.4		
Cc1ccc(COc2cccc(C=O)c2)cc1		2.53 µM	25.6	64.8 µM	
Cc1cccc(COc2cccc(C=O)c2)c1		2.91 µM	17.7	51.6 µM	
COc1cccc(OCc2ccc(F)cc2)c1	22%	15.6 µM	> 6.4		
